Test results taken from ChEMBL document CHEMBL5649170, “Sustained microglial depletion with CSF1R inhibitor impairs parenchymal plaque development in an Alzheimer's disease model” (Nat Commun, 2019).
Calls of active or inactive are those of the source. The calls are words filed in the database; no cut-off is given here.

Columns and labels:
[1] = molecular target: Receptor-type tyrosine-protein kinase FLT3 (Homo sapiens, UniProt P36888); experiment: Inhibition of FLT3 (unknown origin)
[2] = molecular target: Tyrosine-protein kinase ABL1 (Homo sapiens, UniProt P00519); experiment: Inhibition of ABL1 (unknown origin)
Sequence of Tyrosine-protein kinase ABL1 (P00519 whole entry): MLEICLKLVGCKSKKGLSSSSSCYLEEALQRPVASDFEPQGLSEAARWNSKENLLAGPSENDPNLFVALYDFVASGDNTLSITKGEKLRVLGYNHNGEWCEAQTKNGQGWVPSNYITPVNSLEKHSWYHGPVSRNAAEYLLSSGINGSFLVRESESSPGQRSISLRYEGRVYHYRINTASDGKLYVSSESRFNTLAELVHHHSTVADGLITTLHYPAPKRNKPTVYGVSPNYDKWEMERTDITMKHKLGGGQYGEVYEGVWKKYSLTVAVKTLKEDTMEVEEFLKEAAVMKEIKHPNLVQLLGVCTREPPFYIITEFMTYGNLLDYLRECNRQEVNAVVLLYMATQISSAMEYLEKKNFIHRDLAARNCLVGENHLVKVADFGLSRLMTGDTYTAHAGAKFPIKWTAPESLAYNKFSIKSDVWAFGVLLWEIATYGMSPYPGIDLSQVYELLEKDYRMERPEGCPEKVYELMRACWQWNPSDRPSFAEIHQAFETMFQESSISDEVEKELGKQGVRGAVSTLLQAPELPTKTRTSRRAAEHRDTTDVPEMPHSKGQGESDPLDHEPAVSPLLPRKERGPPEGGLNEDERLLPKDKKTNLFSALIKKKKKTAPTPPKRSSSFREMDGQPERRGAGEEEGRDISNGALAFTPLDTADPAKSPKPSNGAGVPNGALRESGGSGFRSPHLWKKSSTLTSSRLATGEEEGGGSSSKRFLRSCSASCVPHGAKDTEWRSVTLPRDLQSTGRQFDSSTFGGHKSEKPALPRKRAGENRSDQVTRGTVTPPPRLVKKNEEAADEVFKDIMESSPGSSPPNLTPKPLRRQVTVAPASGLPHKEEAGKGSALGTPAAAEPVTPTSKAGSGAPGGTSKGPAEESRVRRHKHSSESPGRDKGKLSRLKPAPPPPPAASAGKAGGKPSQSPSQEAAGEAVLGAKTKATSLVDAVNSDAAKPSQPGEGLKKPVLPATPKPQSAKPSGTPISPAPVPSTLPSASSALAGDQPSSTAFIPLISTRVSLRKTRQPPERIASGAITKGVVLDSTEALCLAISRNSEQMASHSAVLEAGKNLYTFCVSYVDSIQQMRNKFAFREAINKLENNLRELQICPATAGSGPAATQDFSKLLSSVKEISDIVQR

[3] = molecular target: Serine/threonine-protein kinase MRCK alpha (Homo sapiens, UniProt Q5VT25); experiment: Inhibition of CDC42_BPA (unknown origin)
[4] = molecular target: Inhibitor of nuclear factor kappa-B kinase subunit alpha (Homo sapiens, UniProt O15111); experiment: Inhibition of CHUK (unknown origin)
Sequence of Inhibitor of nuclear factor kappa-B kinase subunit alpha (O15111 whole entry): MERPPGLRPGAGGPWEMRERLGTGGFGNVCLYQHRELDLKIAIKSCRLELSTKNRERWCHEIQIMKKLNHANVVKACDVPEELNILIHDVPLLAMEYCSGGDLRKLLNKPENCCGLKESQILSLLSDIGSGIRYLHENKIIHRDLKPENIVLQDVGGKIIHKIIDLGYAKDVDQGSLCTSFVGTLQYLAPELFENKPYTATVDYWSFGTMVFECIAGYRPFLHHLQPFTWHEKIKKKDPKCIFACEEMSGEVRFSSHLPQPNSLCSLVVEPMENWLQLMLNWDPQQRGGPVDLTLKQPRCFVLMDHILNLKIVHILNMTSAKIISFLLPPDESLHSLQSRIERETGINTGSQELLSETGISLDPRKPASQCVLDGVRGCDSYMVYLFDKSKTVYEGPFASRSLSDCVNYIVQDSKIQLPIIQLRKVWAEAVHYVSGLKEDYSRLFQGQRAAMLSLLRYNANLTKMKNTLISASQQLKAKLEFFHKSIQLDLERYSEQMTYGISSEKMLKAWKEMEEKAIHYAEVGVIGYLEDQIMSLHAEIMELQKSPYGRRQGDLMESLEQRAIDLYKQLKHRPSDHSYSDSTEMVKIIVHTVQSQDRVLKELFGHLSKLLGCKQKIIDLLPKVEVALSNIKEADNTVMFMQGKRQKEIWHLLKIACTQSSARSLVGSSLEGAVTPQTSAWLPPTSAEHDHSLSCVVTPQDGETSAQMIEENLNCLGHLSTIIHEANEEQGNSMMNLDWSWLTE

[5] = molecular target: Casein kinase II subunit alpha (Homo sapiens, UniProt P68400); experiment: Inhibition of CSNK2A1 (unknown origin)
[6] = molecular target: G protein-coupled receptor kinase 6 (Homo sapiens, UniProt P43250); experiment: Inhibition of GRK6 (unknown origin)
Insulin receptor = Insulin receptor (Homo sapiens, UniProt P06213); experiment: Inhibition of INSR (unknown origin)
[7] = molecular target: Mitogen-activated protein kinase kinase kinase kinase 2 (Homo sapiens, UniProt Q12851); experiment: Inhibition of MAP4K2 (unknown origin)
[8] = molecular target: Mitogen-activated protein kinase kinase kinase kinase 5 (Homo sapiens, UniProt Q9Y4K4); experiment: Inhibition of MAP4K5 (unknown origin)
Sequence of Mitogen-activated protein kinase kinase kinase kinase 5 (Q9Y4K4 whole entry): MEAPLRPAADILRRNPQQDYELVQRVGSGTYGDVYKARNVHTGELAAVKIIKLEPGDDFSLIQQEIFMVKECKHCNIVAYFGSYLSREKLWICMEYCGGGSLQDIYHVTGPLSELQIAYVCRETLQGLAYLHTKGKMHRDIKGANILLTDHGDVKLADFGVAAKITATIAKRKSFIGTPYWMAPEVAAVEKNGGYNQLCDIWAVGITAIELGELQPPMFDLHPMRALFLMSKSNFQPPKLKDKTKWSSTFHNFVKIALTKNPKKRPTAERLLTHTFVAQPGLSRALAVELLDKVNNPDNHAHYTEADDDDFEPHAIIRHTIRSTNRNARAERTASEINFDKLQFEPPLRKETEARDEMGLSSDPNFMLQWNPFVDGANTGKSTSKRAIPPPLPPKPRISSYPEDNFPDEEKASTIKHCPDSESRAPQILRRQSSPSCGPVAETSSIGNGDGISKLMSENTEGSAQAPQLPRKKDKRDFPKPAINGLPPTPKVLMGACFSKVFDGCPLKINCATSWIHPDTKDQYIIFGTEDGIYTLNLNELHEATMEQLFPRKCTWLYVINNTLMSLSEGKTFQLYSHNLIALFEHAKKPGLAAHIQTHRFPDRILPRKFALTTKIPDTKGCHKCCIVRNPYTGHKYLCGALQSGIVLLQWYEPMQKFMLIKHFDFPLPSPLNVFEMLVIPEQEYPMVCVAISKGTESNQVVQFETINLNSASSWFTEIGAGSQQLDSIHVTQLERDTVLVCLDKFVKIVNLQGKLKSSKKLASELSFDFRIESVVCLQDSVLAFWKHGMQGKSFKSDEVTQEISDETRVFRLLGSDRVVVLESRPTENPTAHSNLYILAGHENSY

[9] = molecular target: Serine/threonine-protein kinase PAK 2 (Homo sapiens, UniProt Q13177); experiment: Inhibition of PAK2 (unknown origin)
Sequence of Serine/threonine-protein kinase PAK 2 (Q13177 whole entry): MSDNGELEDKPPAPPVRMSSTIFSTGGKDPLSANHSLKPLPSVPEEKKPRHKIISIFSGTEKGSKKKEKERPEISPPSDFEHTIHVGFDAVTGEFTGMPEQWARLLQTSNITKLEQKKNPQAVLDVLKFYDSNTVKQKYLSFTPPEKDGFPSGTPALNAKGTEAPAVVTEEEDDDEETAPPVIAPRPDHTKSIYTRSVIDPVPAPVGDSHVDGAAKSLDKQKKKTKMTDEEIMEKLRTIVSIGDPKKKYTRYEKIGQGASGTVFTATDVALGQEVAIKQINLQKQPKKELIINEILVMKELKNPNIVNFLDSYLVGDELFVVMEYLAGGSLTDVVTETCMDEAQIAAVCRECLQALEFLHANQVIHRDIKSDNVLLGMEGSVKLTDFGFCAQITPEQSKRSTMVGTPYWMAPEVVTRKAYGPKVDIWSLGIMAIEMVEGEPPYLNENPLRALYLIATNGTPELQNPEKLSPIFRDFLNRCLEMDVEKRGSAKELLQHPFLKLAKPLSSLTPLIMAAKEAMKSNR

[10] = molecular target: Protein kinase C alpha type (Homo sapiens, UniProt P17252); experiment: Inhibition of PRKCA (unknown origin)
[11] = molecular target: Protein kinase C beta type (Homo sapiens, UniProt P05771); experiment: Inhibition of PRKCB2 (unknown origin)
Sequence of Protein kinase C beta type (P05771 whole entry): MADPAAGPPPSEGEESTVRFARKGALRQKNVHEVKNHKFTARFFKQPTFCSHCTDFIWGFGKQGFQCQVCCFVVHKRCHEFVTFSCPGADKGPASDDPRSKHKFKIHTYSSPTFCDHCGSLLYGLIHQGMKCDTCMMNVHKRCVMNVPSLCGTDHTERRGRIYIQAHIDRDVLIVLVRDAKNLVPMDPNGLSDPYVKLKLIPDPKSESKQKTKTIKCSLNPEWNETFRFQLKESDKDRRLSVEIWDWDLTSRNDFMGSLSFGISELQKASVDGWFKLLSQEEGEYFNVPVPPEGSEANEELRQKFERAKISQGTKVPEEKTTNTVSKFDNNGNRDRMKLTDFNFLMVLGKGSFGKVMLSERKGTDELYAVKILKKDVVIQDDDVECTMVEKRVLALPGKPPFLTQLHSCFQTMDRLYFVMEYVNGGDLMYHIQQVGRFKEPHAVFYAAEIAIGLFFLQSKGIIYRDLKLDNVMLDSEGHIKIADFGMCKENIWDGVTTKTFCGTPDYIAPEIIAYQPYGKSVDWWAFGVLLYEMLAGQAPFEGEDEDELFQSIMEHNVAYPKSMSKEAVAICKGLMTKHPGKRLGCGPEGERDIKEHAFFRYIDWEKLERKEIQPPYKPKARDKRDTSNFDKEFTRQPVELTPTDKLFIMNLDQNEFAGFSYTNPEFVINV

[12] = molecular target: Protein kinase C theta type (Homo sapiens, UniProt Q04759); experiment: Inhibition of PRKCQ (unknown origin)
[13] = molecular target: Protein kinase C zeta type (Homo sapiens, UniProt Q05513); experiment: Inhibition of PRKCZ (unknown origin)
[14] = Half-life in male rat at 1.13 mg/kg, iv administered as single dose; format: ADME, organism-based; conditions: in vivo
[15] = Drug concentration in wildtype mouse brain at 1200 ppm administered as rodent chow for 10 to 24 weeks; format: ADME, tissue-based; conditions: in vivo, po, time 10-24 weeks, read-out: Ct
In short: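 WT or 5xFAD mice were started at 1.5 months of age on PLX5622 formulated at 1200 ppm in AIN-76A chow, with control chow as comparison. Feeding ran for 10 or 24 weeks. Terminal plasma and brain drug levels were then measured. Groups were sex-balanced and compared by two-tailed independent t-test.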

Mus musculus [16] = experiment: Antialzheimer activity in 5XFAD mouse assessed as microglial elimination at 1200 ppm administered as rodent chow for 24 weeks relative to control; format: functional; conditions: route po
Mus musculus [17] = experiment: Antialzheimer activity in 5XFAD mouse assessed as time to locate platform at 1200 ppm administered as rodent chow for 10 to 24 weeks by Morris water maze test (reference value: 6.5 to 60 sec); format: functional; conditions: route po, time 10-24 weeks
In short: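 Morris water maze: a circular pool was filled with opaque water (white paint added), and mice were given four trials per acquisition day. Twenty-four hours after the last acquisition day, the platform was removed for a 60 s probe trial. Mice had been on 1200 ppm PLX5622 or control chow for 10 or 24 weeks from 1.5 months of age.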

[18] = Effect on Itgax gene expression in wild type mouse cortex at 1200 ppm administered as rodent chow starting from 1.5 months and measured after 7 months by RNA-Seq analysis (reference value: 0.069 to 0.218 RPKM); format: functional; conditions: route po, time 5.5 months, 4015 h
[19] = Prevention of St8sia5 gene downregulation in 5XFAD mouse hippocampus assessed as percent change in Reads Per kilo base per Million mapped reads at 1200 ppm administered as rodent chow starting from 1.5 months and measured after 7 months by RNA-Seq analysis (reference value: 42.024 to 86.833 %); format: functional; conditions: route po, time 5.5 months, 4015 h
[20] = Prevention of Nrg3 gene downregulation in 5XFAD mouse hippocampus assessed as percent change in Reads Per kilo base per Million mapped reads at 1200 ppm administered as rodent chow starting from 1.5 months and measured after 7 months by RNA-Seq analysis (reference value: 52.623 to 75.016 %); format: functional; conditions: route po, time 5.5 months, 4015 h
Mus musculus [21] = experiment: Prevention of Tmem119 gene upregulation in 5XFAD mouse hippocampus at 1200 ppm administered as rodent chow starting from 1.5 months and measured after 7 months by Nanostring analysis; format: functional, tissue-based; conditions: route po, time 5.5 months
Mus musculus [22] = experiment: Prevention of Tgfb1 gene upregulation in 5XFAD mouse hippocampus at 1200 ppm administered as rodent chow starting from 1.5 months and measured after 7 months by Nanostring analysis; format: functional, tissue-based; conditions: route po, time 5.5 months
Mus musculus [23] = experiment: Prevention of C1qa gene upregulation in 5XFAD mouse hippocampus at 1200 ppm administered as rodent chow starting from 1.5 months and measured after 7 months by Nanostring analysis; format: functional, tissue-based; conditions: route po, time 5.5 months
Mus musculus [24] = experiment: Prevention of Cacnb4 gene downregulation in 5XFAD mouse hippocampus at 1200 ppm administered as rodent chow starting from 1.5 months and measured after 7 months by Nanostring analysis; format: functional, tissue-based; conditions: route po, time 5.5 months

Sequence of Receptor-type tyrosine-protein kinase FLT3 (P36888 whole entry): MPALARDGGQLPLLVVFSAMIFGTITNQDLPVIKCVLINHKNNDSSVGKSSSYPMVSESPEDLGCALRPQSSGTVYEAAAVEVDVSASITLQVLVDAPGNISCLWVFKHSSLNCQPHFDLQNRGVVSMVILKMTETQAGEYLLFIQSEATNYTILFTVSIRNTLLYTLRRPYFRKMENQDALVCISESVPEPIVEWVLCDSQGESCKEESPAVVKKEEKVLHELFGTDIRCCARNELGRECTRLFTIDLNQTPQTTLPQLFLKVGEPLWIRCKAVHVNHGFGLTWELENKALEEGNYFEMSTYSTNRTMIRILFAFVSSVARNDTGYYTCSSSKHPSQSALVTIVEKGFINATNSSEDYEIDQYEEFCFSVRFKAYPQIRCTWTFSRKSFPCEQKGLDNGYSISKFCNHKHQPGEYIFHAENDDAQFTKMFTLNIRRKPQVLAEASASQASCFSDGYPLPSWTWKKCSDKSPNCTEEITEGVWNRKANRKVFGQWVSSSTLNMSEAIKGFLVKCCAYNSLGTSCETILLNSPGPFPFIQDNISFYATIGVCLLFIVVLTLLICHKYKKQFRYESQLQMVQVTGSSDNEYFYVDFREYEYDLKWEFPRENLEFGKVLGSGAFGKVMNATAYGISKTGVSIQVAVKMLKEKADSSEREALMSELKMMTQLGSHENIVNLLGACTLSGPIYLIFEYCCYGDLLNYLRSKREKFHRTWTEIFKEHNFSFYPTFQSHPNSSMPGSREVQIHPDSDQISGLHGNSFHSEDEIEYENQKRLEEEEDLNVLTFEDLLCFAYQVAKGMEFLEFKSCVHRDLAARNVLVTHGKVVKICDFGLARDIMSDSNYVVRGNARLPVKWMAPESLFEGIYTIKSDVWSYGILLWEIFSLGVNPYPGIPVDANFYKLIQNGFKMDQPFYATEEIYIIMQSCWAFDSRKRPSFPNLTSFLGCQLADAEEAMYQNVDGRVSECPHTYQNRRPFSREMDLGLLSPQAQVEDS

COc1ncc(F)cc1CNc1ccc(Cc2c[nH]c3ncc(C)cc23)c(F)n1 [PLX-5622]
IC50 [1]: 390 nM
IC50 [2]: > 1000 nM
IC50 [3]: > 1000 nM
IC50 [4]: > 1000 nM
IC50 [5]: > 1000 nM
IC50 [6]: > 1000 nM
IC50 (Insulin receptor): > 1000 nM
IC50 [7]: > 1000 nM
IC50 [8]: > 1000 nM
IC50 [9]: > 1000 nM
IC50 [10]: > 1000 nM
IC50 [11]: > 1000 nM
IC50 [12]: > 1000 nM
IC50 [13]: > 1000 nM
half-life [14]: 2.3 h
concentration [15]: 3.35 µM
Activity (Mus musculus [16]): 97%
Time (Mus musculus [17]): 9.2 s
Activity [18]: 0 RPKM
Activity [19]: 74.641%
Activity [20]: 86.32%
Activity (Mus musculus [21]): Active
Activity (Mus musculus [22]): Active
Activity (Mus musculus [23]): Active
Activity (Mus musculus [24]): Active
